From ChEMBL document CHEMBL3286244, “Chlorpheniramine Analogues Reverse Chloroquine Resistance in Plasmodium falciparum by Inhibiting PfCRT” (ACS Med Chem Lett, 2014)
The source made the active and inactive calls. The rule behind the calls is not given here.

Assays:
Plasmodium falciparum [1] = assay: Response modification index, ratio of IC50 for Plasmodium falciparum C2GC03 expressing wild-type pfcrt allele in presence of drug to IC50 for Plasmodium falciparum C2GC03 expressing wild-type pfcrt allele in absence of 800 nM of drug; assay type: functional
Method in brief: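 In a parasite proliferation assay on the isogenic pfcrt transfectant line C2GCO3 (wild-type allele), chloroquine IC50 was measured with and without the test compound at 800 nM. RMI is chloroquine IC50 with the compound divided by chloroquine IC50 without it.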

[2] = target: T1, Chloroquine resistance transporter (Plasmodium falciparum) (UniProt Q9N623); assay: Inhibition of chloroquine-resistant Plasmodium falciparum Dd2 CRT expressed in Xenopus laevis oocytes plasma membrane assessed as reduction of [3H]-chloroquine transportation at 100 uM after 1 to 2 hrs; assay type: cell-based
T1 sequence (whole entry): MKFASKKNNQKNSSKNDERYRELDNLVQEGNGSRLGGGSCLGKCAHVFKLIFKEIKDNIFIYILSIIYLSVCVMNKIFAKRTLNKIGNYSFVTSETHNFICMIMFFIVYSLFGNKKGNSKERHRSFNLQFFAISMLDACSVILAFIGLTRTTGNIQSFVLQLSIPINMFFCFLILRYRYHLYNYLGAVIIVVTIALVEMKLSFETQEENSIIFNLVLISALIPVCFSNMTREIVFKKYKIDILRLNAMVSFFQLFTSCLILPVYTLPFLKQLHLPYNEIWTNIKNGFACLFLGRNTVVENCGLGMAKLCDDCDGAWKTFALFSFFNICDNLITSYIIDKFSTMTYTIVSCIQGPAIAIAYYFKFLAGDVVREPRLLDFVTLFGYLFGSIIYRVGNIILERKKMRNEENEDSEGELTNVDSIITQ
Method in brief: (§1)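 Xenopus oocytes expressing PfCRT of the CQ-resistant (PfCRTCQR) or CQ-sensitive (PfCRTCQS) form. [3H]CQ uptake measured in the presence of reverser at 100 μM extracellular.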

[3] = target: T1, Chloroquine resistance transporter (Plasmodium falciparum); assay: Inhibition of CTR in Plasmodium falciparum C67G8 expressing chloroquine-resistance-conferring pfcrt alleles assessed as increase of accumulation of [3H]-chloroquine level at 1 uM after 1 hr relative to control
Method in brief: (§2)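 Isogenic pfcrt transfectant lines C2GCO3 (wild-type allele), C4Dd2 and C67G8 (CQ-resistance alleles from Dd2 or 7G8). CQ accumulation ratio measured with and without reverser. Expressed as fold increase in accumulation ratio over control.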

Plasmodium falciparum [4] = assay: Response modification index, ratio of IC50 for Plasmodium falciparum C4Dd2 expressing chloroquine-resistance-conferring pfcrt alleles in presence of drug to IC50 for Plasmodium falciparum C4Dd2 expressing chloroquine-resistance-conferring pfcrt alleles in absence of 800 nM of drug; assay type: functional
Method in brief: (§3)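 Proliferation assays on isogenic pfcrt transfectant lines (C4Dd2, C67G8). CQ IC50 determined with and without 800 nM test compound. RMI calculated as CQ IC50 with compound divided by CQ IC50 without compound.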

Plasmodium falciparum [5] = assay: Antiplasmodial activity against Plasmodium falciparum C4Dd2 expressing chloroquine-resistance-conferring pfcrt alleles assessed as parasite growth at 800 nM after 72 hrs by SYBR Green I-based fluorescence assay relative to control; assay type: functional
Method in brief: (§4)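 Isogenic pfcrt transfectant lines (C2GCO3 wild-type allele; C4Dd2 and C67G8 carrying CQ-resistance-conferring alleles from Dd2 or 7G8). Parasite proliferation measured in the absence of CQ with test compound at 800 nM and expressed relative to untreated control.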

Plasmodium falciparum [6] = assay: Response modification index, ratio of IC50 for Plasmodium falciparum C67G8 expressing chloroquine-resistance-conferring pfcrt alleles in presence of drug to IC50 for Plasmodium falciparum C67G8 expressing chloroquine-resistance-conferring pfcrt alleles in absence of 800 nM of drug; assay type: functional; method in brief: as §3
Plasmodium falciparum [7] = assay: Antiplasmodial activity against Plasmodium falciparum C2GC03 expressing wild-type pfcrt allele assessed as parasite growth at 800 nM after 72 hrs by SYBR Green I-based fluorescence assay relative to control; assay type: functional
Method in brief: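 Isogenic pfcrt transfectant parasite line C2GCO3 (wild-type pfcrt allele) was grown in a proliferation assay with the test compound at 800 nM and no chloroquine. Proliferation is expressed relative to untreated control.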

[8] = target: T1, Chloroquine resistance transporter (Plasmodium falciparum); assay: Inhibition of CTR in Plasmodium falciparum C2GC03 expressing wild-type pfcrt allele assessed as increase of accumulation of [3H]-chloroquine level at 1 uM after 1 hr; method in brief: as §2
[9] = target: T1, Chloroquine resistance transporter (Plasmodium falciparum); assay: Inhibition of chloroquine-sensitive Plasmodium falciparum D10 CRT expressed in Xenopus laevis oocytes plasma membrane assessed as reduction of [3H]-chloroquine transportation at 100 uM after 1 to 2 hrs; assay type: cell-based; method in brief: as §1
[10] = target: Chloroquine resistance transporter (Plasmodium falciparum, UniProt Q9N623); assay: Inhibition of chloroquine-resistant Plasmodium falciparum Dd2 CRT expressed in Xenopus laevis oocytes plasma membrane assessed as reduction of [3H]-chloroquine transportation after 1 to 2 hrs; assay type: cell-based
Method in brief: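 Xenopus oocytes expressing PfCRTCQR. Inhibition of [3H]CQ uptake measured over a range of reverser concentrations. IC50 derived from concentration-response data, reported as mean ± SEM.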

Plasmodium falciparum [11] = assay: Antiplasmodial activity against Plasmodium falciparum C67G8 expressing chloroquine-resistance-conferring pfcrt alleles assessed as parasite growth at 800 nM after 72 hrs by SYBR Green I-based fluorescence assay relative to control; assay type: functional; method in brief: as §4
[12] = target: T1, Chloroquine resistance transporter (Plasmodium falciparum); assay: Inhibition of CTR in Plasmodium falciparum C4Dd2 expressing chloroquine-resistance-conferring pfcrt alleles assessed as increase of accumulation of [3H]-chloroquine level at 1 uM after 1 hr relative to control; method in brief: as §2

Structure (SMILES)	inhibition [2]	inhibition [8]	inhibition [9]	other results
CCN(CC)C/C=C(\c1ccc(Cl)cc1)c1ccccn1	inactive	inactive	inactive	Ratio IC50 (Plasmodium falciparum [1]): 1.01; fold change (FC) [3]: 1.4; Ratio IC50 (Plasmodium falciparum [4]): 0.49; Activity (Plasmodium falciparum [5]): 84%; Ratio IC50 (Plasmodium falciparum [6]): 0.69; Activity (Plasmodium falciparum [7]): 100%; IC50 [10]: 321 µM; Activity (Plasmodium falciparum [11]): 90%; fold change (FC) [12]: 1.6
COc1ccc(CCN(C)CCCC(C#N)(c2ccc(OC)c(OC)c2)C(C)C)cc1OC (stereo not given)	Active	inactive	–	fold change (FC) [3]: 1.9; Activity (Plasmodium falciparum [5]): 46%; Activity (Plasmodium falciparum [7]): 43%; Activity (Plasmodium falciparum [11]): 55%; fold change (FC) [12]: 3.1
CCN(CC)C/C=C(/c1ccc(Cl)cc1)c1ccccn1	inactive	–	inactive	–
CN(C)C/C=C(/c1cccc(Cl)c1)c1ccccn1	inactive	inactive	inactive	–
CN(C)C/C=C(\c1cccc(Cl)c1)c1ccccn1	inactive	inactive	inactive	–
CN(C)CC/C=C(/c1ccc(Cl)cc1)c1ccccn1	inactive	inactive	inactive	–
CN(C)CC/C=C(/c1cccc(Cl)c1)c1ccccn1	inactive	inactive	inactive	–
CN(C)CC/C=C(/c1ccccn1)c1ccccc1Cl	inactive	inactive	inactive	–
CN(C)CC/C=C(\c1ccc(Cl)cc1)c1ccccn1	inactive	inactive	inactive	–
CN(C)CC/C=C(\c1cccc(Cl)c1)c1ccccn1	inactive	inactive	inactive	–
CN(C)CCC/C=C(/c1ccc(Cl)cc1)c1ccccn1	inactive	inactive	inactive	–
CN(C)CCC/C=C(\c1ccc(Cl)cc1)c1ccccn1	inactive	inactive	inactive	–
N#C/C=C(/c1ccccc1)c1ccccn1	inactive	inactive	inactive	–
N#C/C=C(\c1ccccc1)c1ccccn1	inactive	inactive	inactive	inhibition [3]: inactive; inhibition [12]: inactive
CN(C)CCCC(c1cccc(Cl)c1)c1ccccn1 (racemic)	inactive	inactive	inactive	Ratio IC50 (Plasmodium falciparum [1]): 0.95; fold change (FC) [3]: 2; Ratio IC50 (Plasmodium falciparum [4]): 0.27; Activity (Plasmodium falciparum [5]): 67%; Ratio IC50 (Plasmodium falciparum [6]): 0.35; Activity (Plasmodium falciparum [7]): 99%; IC50 [10]: 66 µM; Activity (Plasmodium falciparum [11]): 72%; fold change (FC) [12]: 2.7
CN(C)CCC(c1cccc(Cl)c1)c1ccccn1 (racemic)	inactive	inactive	inactive	Ratio IC50 (Plasmodium falciparum [1]): 0.99; Ratio IC50 (Plasmodium falciparum [4]): 0.27; Activity (Plasmodium falciparum [5]): 75%; Ratio IC50 (Plasmodium falciparum [6]): 0.35; Activity (Plasmodium falciparum [7]): 99%; IC50 [10]: 63 µM; Activity (Plasmodium falciparum [11]): 74%
CN(C)CCCCC(c1ccc(Cl)cc1)c1ccccn1 (racemic)	inactive	inactive	inactive	Ratio IC50 (Plasmodium falciparum [1]): 0.92; fold change (FC) [3]: 1.8; Ratio IC50 (Plasmodium falciparum [4]): 0.28; Activity (Plasmodium falciparum [5]): 74%; Ratio IC50 (Plasmodium falciparum [6]): 0.39; Activity (Plasmodium falciparum [7]): 100%; IC50 [10]: 180 µM; Activity (Plasmodium falciparum [11]): 79%; fold change (FC) [12]: 2.4
CCN(CC)CCC(c1ccc(Cl)cc1)c1ccccn1 (racemic)	inactive	inactive	inactive	–
CN(C)CCCC(c1ccc(Cl)cc1)c1ccccn1 (racemic)	inactive	inactive	inactive	–
CN(C)CCCC(c1cccc(Cl)c1)c1cnccn1 (racemic)	inactive	inactive	inactive	–
CN(C)CCCC(c1ccccc1)c1ccccn1 (racemic)	inactive	inactive	inactive	–
CN(C)CCCC(c1ccccn1)c1ccccc1Cl (racemic)	inactive	inactive	inactive	–
CN(C)CCCC(c1cccnc1)c1cccc(Cl)c1 (racemic)	inactive	inactive	inactive	–
CN(C)CCCC(c1ccncc1)c1cccc(Cl)c1 (racemic)	inactive	inactive	inactive	–
CN(C)CCCCCC(c1ccc(Cl)cc1)c1ccccn1 (racemic)	inactive	inactive	inactive	–
CN(C)CCC(c1ccc(Cl)cc1)c1ccccn1 (stereo in doubt; form 1)	Active	inactive	–	fold change (FC) [3]: 2; fold change (FC) [12]: 2.7
CN(C)CCC(c1ccc(Cl)cc1)c1ccccn1 (stereo in doubt; form 1) [CHLORPHENIRAMINE]	–	–	–	Ratio IC50 (Plasmodium falciparum [1]): 1.09; Ratio IC50 (Plasmodium falciparum [4]): 0.24; Activity (Plasmodium falciparum [5]): 78%; Ratio IC50 (Plasmodium falciparum [6]): 0.37; Activity (Plasmodium falciparum [7]): 97%; IC50 [10]: 54 µM; Activity (Plasmodium falciparum [11]): 76%
CN(C)CCC(c1ccc(Cl)cc1)c1ccccn1 (stereo in doubt; form 2)	–	inactive	–	–
COc1cc(NC(C)CCCN)c2ncccc2c1 (stereo not given) [PRIMAQUINE]	Active	–	–	IC50 [10]: 68 µM
CC(CN1c2ccccc2Sc2ccccc21)N(C)C (stereo not given) [PROMETHAZINE]	Active	–	–	IC50 [10]: 85 µM
